Assay results from ChEMBL document CHEMBL4038278, “Structural modifications of diarylpyrimidines (DAPYs) as HIV-1 NNRTIs: Synthesis, anti-HIV activities and SAR” (Bioorg Med Chem, 2017).

Tested on: not listed separately
Test: Selectivity index, ratio of CC50 for human MT4 cells to EC50 for HIV-1 3B wild type reverse transcriptase infected in human MT4 cells
Type: toxicity, cell-based
Settings: read-out: Ratio CC50/EC50
Method in brief: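 SI calculated as CC50 in mock-infected MT-4 cells divided by EC50 against HIV-1 IIIB. Both values come from the same 5-day MTT run, with infected and mock-infected triplicate series tested in parallel.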

Row | SMILES | selectivity ratio
1 | N#Cc1ccc(Nc2nccc(OCc3ccccc3)n2)cc1 | 591
2 | N#Cc1ccc(Nc2nccc(OCc3ccc4ccccc4c3)n2)cc1 | 1250
3 | CN(C)c1ccnc(Nc2ccc(C#N)cc2)n1 | < 1
4 | N#Cc1ccc(Nc2nccc(OCc3cccc(Br)c3)n2)cc1 | 4600
5 | N#Cc1ccc(Nc2nccc(OCc3cccc(F)c3)n2)cc1 | 7500
6 | COc1ccccc1COc1ccnc(Nc2ccc(C#N)cc2)n1 | 356
7 | N#Cc1ccc(Nc2nccc(OCc3cccc(C#N)c3)n2)cc1 | 23
8 | N#Cc1ccc(Nc2nccc(OCc3ccccc3C#N)n2)cc1 | 8070
9 | N#Cc1ccc(Nc2nccc(OCc3ccccc3C(F)(F)F)n2)cc1 | 102
10 | N#Cc1ccc(Nc2nccc(OCc3ccccc3F)n2)cc1 | 26000
11 | Cc1cc(C)nc(Sc2ccnc(Nc3ccc(C#N)cc3)n2)n1 | 8
12 | N#Cc1ccc(Nc2nccc(OCc3cccc(C(F)(F)F)c3)n2)cc1 | 193
13 | N#Cc1ccc(Nc2nccc(OCc3cccc(Cl)c3)n2)cc1 | 3120
14 | Cc1cccc(COc2ccnc(Nc3ccc(C#N)cc3)n2)c1 | 3410
15 | N#Cc1ccc(Nc2nccc(OCc3cc(F)ccc3Br)n2)cc1 | 4870
16 | N#Cc1ccc(Nc2nccc(OCc3ccccc3Br)n2)cc1 | 3610
17 | N#Cc1ccc(Nc2nccc(OCc3ccc(F)cc3)n2)cc1 | 88
18 | COc1cccc(COc2ccnc(Nc3ccc(C#N)cc3)n2)c1 | 4720
19 | N#Cc1ccc(Nc2nccc(OCc3cccc4ccccc34)n2)cc1 | 513
20 | N#Cc1ccc(Nc2nccc(OCc3ccc(Br)cc3F)n2)cc1 | 641
21 | N#Cc1ccc(Nc2nccc(OCc3cccnc3)n2)cc1 | 8
22 | N#Cc1ccc(Nc2nccc(OCc3ccc(Br)cc3)n2)cc1 | 3.4
23 | N#Cc1ccc(Nc2nccc(OCc3ccccc3Cl)n2)cc1 | 4420
24 | Cc1ccc(COc2ccnc(Nc3ccc(C#N)cc3)n2)cc1 | 495
25 | N#Cc1ccc(COc2ccnc(Nc3ccc(C#N)cc3)n2)cc1 | 149
26 | COc1cc(COc2ccnc(Nc3ccc(C#N)cc3)n2)cc(OC)c1 | 4940
27 | N#Cc1ccc(Nc2nccc(NCc3ccccn3)n2)cc1 | 1120
28 | N#Cc1ccc(Nc2nccc(OCc3ccc(Cl)cc3)n2)cc1 | 186
29 | Cc1ccccc1COc1ccnc(Nc2ccc(C#N)cc2)n1 | 75
30 | COc1ccc(COc2ccnc(Nc3ccc(C#N)cc3)n2)cc1 | 102

Tested on: Human immunodeficiency virus 2
Test: Antiviral activity against HIV-2 ROD infected in human MT4 cells assessed as protection against virus induced cytopathic effect measured at 5 days post infection by MTT assay
Type: functional, cell-based
Settings: Human immunodeficiency virus 2, ISOLATE ROD, MT4, 120 h
Method in brief: (§1)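 MT-4 cells spun down (5 min, 220 g), resuspended at 6 x 10^5 cells/mL and infected with 100-300 CCID50 virus. Serial 5-fold compound dilutions added at infection, triplicate wells. After 5 days, viability read by MTT reduction at 540 and 690 nm using the median of three wells. […] Mean of at least three independent experiments.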

Row | SMILES | EC50 [µM]
31 | N#Cc1ccc(Nc2nccc(OCc3ccccc3)n2)cc1 | > 13
32 | N#Cc1ccc(Nc2nccc(OCc3ccc4ccccc4c3)n2)cc1 | > 212
33 | CN(C)c1ccnc(Nc2ccc(C#N)cc2)n1 | > 34
34 | N#Cc1ccc(Nc2nccc(OCc3cccc(Br)c3)n2)cc1 | > 221
35 | N#Cc1ccc(Nc2nccc(OCc3cccc(F)c3)n2)cc1 | > 105
36 | COc1ccccc1COc1ccnc(Nc2ccc(C#N)cc2)n1 | > 8.9
37 | N#Cc1ccc(Nc2nccc(OCc3cccc(C#N)c3)n2)cc1 | > 4.1
38 | N#Cc1ccc(Nc2nccc(OCc3ccccc3C#N)n2)cc1 | > 113
39 | N#Cc1ccc(Nc2nccc(OCc3ccccc3C(F)(F)F)n2)cc1 | > 173
40 | N#Cc1ccc(Nc2nccc(OCc3ccccc3F)n2)cc1 | > 151
41 | Cc1cc(C)nc(Sc2ccnc(Nc3ccc(C#N)cc3)n2)n1 | > 224
42 | N#Cc1ccc(Nc2nccc(OCc3cccc(C(F)(F)F)c3)n2)cc1 | > 118
43 | N#Cc1ccc(Nc2nccc(OCc3cccc(Cl)c3)n2)cc1 | > 153
44 | Cc1cccc(COc2ccnc(Nc3ccc(C#N)cc3)n2)c1 | > 30
45 | N#Cc1ccc(Nc2nccc(OCc3cc(F)ccc3Br)n2)cc1 | > 190
46 | N#Cc1ccc(Nc2nccc(OCc3ccccc3Br)n2)cc1 | > 130
47 | N#Cc1ccc(Nc2nccc(OCc3ccc(F)cc3)n2)cc1 | > 81
48 | COc1cccc(COc2ccnc(Nc3ccc(C#N)cc3)n2)c1 | > 118
49 | N#Cc1ccc(Nc2nccc(OCc3cccc4ccccc34)n2)cc1 | > 7.7
50 | N#Cc1ccc(Nc2nccc(OCc3ccc(Br)cc3F)n2)cc1 | > 141
51 | N#Cc1ccc(Nc2nccc(OCc3cccnc3)n2)cc1 | > 6.4
52 | N#Cc1ccc(Nc2nccc(OCc3ccc(Br)cc3)n2)cc1 | > 16
53 | N#Cc1ccc(Nc2nccc(OCc3ccccc3Cl)n2)cc1 | > 146
54 | Cc1ccc(COc2ccnc(Nc3ccc(C#N)cc3)n2)cc1 | > 81
55 | N#Cc1ccc(COc2ccnc(Nc3ccc(C#N)cc3)n2)cc1 | > 209
56 | COc1cc(COc2ccnc(Nc3ccc(C#N)cc3)n2)cc(OC)c1 | > 44
57 | N#Cc1ccc(Nc2nccc(NCc3ccccn3)n2)cc1 | > 8.5
58 | N#Cc1ccc(Nc2nccc(OCc3ccc(Cl)cc3)n2)cc1 | > 156
59 | Cc1ccccc1COc1ccnc(Nc2ccc(C#N)cc2)n1 | > 12
60 | COc1ccc(COc2ccnc(Nc3ccc(C#N)cc3)n2)cc1 | > 102

Tested on: not listed separately
Test: Cytotoxicity against human MT4 cells assessed as reduction in cell viability after 5 days by MTT assay
Type: cell-based
Settings: not given
Method in brief: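 Mock-infected exponentially growing MT-4 cells (6 x 10^5 cells/mL) given serial 5-fold compound dilutions in triplicate wells in parallel with the infected series. Viability measured by MTT after 5 days, absorbance at 540/690 nm, median of three wells. […] Mean of at least three independent experiments.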

Row | SMILES | CC50 at 120 h [µM]
61 | N#Cc1ccc(Nc2nccc(OCc3ccccc3)n2)cc1 | 13
62 | N#Cc1ccc(Nc2nccc(OCc3ccc4ccccc4c3)n2)cc1 | 212
63 | CN(C)c1ccnc(Nc2ccc(C#N)cc2)n1 | 34
64 | N#Cc1ccc(Nc2nccc(OCc3cccc(Br)c3)n2)cc1 | 221
65 | N#Cc1ccc(Nc2nccc(OCc3cccc(F)c3)n2)cc1 | 105
66 | COc1ccccc1COc1ccnc(Nc2ccc(C#N)cc2)n1 | 8.9
67 | N#Cc1ccc(Nc2nccc(OCc3cccc(C#N)c3)n2)cc1 | 4.1
68 | N#Cc1ccc(Nc2nccc(OCc3ccccc3C#N)n2)cc1 | 113
69 | N#Cc1ccc(Nc2nccc(OCc3ccccc3C(F)(F)F)n2)cc1 | 173
70 | N#Cc1ccc(Nc2nccc(OCc3ccccc3F)n2)cc1 | 151
71 | Cc1cc(C)nc(Sc2ccnc(Nc3ccc(C#N)cc3)n2)n1 | 224
72 | N#Cc1ccc(Nc2nccc(OCc3cccc(C(F)(F)F)c3)n2)cc1 | 118
73 | N#Cc1ccc(Nc2nccc(OCc3cccc(Cl)c3)n2)cc1 | 153
74 | Cc1cccc(COc2ccnc(Nc3ccc(C#N)cc3)n2)c1 | 30
75 | N#Cc1ccc(Nc2nccc(OCc3cc(F)ccc3Br)n2)cc1 | 190
76 | N#Cc1ccc(Nc2nccc(OCc3ccccc3Br)n2)cc1 | 130
77 | N#Cc1ccc(Nc2nccc(OCc3ccc(F)cc3)n2)cc1 | 81

Row | SMILES | CC50 at 120 h [µM]
78 | COc1cccc(COc2ccnc(Nc3ccc(C#N)cc3)n2)c1 | 118
79 | N#Cc1ccc(Nc2nccc(OCc3cccc4ccccc34)n2)cc1 | 7.7
80 | N#Cc1ccc(Nc2nccc(OCc3ccc(Br)cc3F)n2)cc1 | 141
81 | N#Cc1ccc(Nc2nccc(OCc3cccnc3)n2)cc1 | 6.4
82 | N#Cc1ccc(Nc2nccc(OCc3ccc(Br)cc3)n2)cc1 | 16
83 | N#Cc1ccc(Nc2nccc(OCc3ccccc3Cl)n2)cc1 | 146
84 | Cc1ccc(COc2ccnc(Nc3ccc(C#N)cc3)n2)cc1 | 81
85 | N#Cc1ccc(COc2ccnc(Nc3ccc(C#N)cc3)n2)cc1 | 209
86 | COc1cc(COc2ccnc(Nc3ccc(C#N)cc3)n2)cc(OC)c1 | 44.2
87 | N#Cc1ccc(Nc2nccc(NCc3ccccn3)n2)cc1 | 8.5
88 | N#Cc1ccc(Nc2nccc(OCc3ccc(Cl)cc3)n2)cc1 | 156
89 | Cc1ccccc1COc1ccnc(Nc2ccc(C#N)cc2)n1 | 12
90 | COc1ccc(COc2ccnc(Nc3ccc(C#N)cc3)n2)cc1 | 102
91 | CC(C)Nc1cccnc1N1CCN(C(=O)c2cc3cc(NS(C)(=O)=O)ccc3[nH]2)CC1 [DELAVIRDINE] | 23
92 | Cc1cc(C#N)cc(C)c1Oc1nc(Nc2ccc(C#N)cc2)nc(N)c1Br [ETRAVIRINE] | 1.9
93 | Cc1ccnc2c1NC(=O)c1cccnc1N2C1CC1 [NEVIRAPINE] | > 15

Tested on: not listed separately
Test: Inhibition of HIV-1 3B wild type reverse transcriptase infected in human MT4 cells assessed as protection against virus-induced cytopathic effect measured at 5 days post infection by MTT assay
Type: cell-based
Settings: Human immunodeficiency virus 1, 3B, MT4, 120 h
Method in brief: as §1

Row | SMILES | EC50 [µM]
94 | N#Cc1ccc(Nc2nccc(OCc3ccccc3)n2)cc1 | 0.022
95 | N#Cc1ccc(Nc2nccc(OCc3ccc4ccccc4c3)n2)cc1 | 0.17
96 | CN(C)c1ccnc(Nc2ccc(C#N)cc2)n1 | > 34
97 | N#Cc1ccc(Nc2nccc(OCc3cccc(Br)c3)n2)cc1 | 0.048
98 | N#Cc1ccc(Nc2nccc(OCc3cccc(F)c3)n2)cc1 | 0.014
99 | COc1ccccc1COc1ccnc(Nc2ccc(C#N)cc2)n1 | 0.027
100 | N#Cc1ccc(Nc2nccc(OCc3cccc(C#N)c3)n2)cc1 | 0.18
101 | N#Cc1ccc(Nc2nccc(OCc3ccccc3C#N)n2)cc1 | 0.014
102 | N#Cc1ccc(Nc2nccc(OCc3ccccc3C(F)(F)F)n2)cc1 | 1.7
103 | N#Cc1ccc(Nc2nccc(OCc3ccccc3F)n2)cc1 | 0.0058
104 | Cc1cc(C)nc(Sc2ccnc(Nc3ccc(C#N)cc3)n2)n1 | 27
105 | N#Cc1ccc(Nc2nccc(OCc3cccc(C(F)(F)F)c3)n2)cc1 | 0.61
106 | N#Cc1ccc(Nc2nccc(OCc3cccc(Cl)c3)n2)cc1 | 0.049
107 | Cc1cccc(COc2ccnc(Nc3ccc(C#N)cc3)n2)c1 | 0.0088
108 | N#Cc1ccc(Nc2nccc(OCc3cc(F)ccc3Br)n2)cc1 | 0.039
109 | N#Cc1ccc(Nc2nccc(OCc3ccccc3Br)n2)cc1 | 0.036
110 | N#Cc1ccc(Nc2nccc(OCc3ccc(F)cc3)n2)cc1 | 0.92
111 | COc1cccc(COc2ccnc(Nc3ccc(C#N)cc3)n2)c1 | 0.025

Row | SMILES | EC50 [µM]
112 | N#Cc1ccc(Nc2nccc(OCc3cccc4ccccc34)n2)cc1 | 0.015
113 | N#Cc1ccc(Nc2nccc(OCc3ccc(Br)cc3F)n2)cc1 | 0.22
114 | N#Cc1ccc(Nc2nccc(OCc3cccnc3)n2)cc1 | 0.77
115 | N#Cc1ccc(Nc2nccc(OCc3ccc(Br)cc3)n2)cc1 | 4.7
116 | N#Cc1ccc(Nc2nccc(OCc3ccccc3Cl)n2)cc1 | 0.034
117 | Cc1ccc(COc2ccnc(Nc3ccc(C#N)cc3)n2)cc1 | 0.16
118 | N#Cc1ccc(COc2ccnc(Nc3ccc(C#N)cc3)n2)cc1 | 1.4
119 | COc1cc(COc2ccnc(Nc3ccc(C#N)cc3)n2)cc(OC)c1 | 0.0089
120 | N#Cc1ccc(Nc2nccc(NCc3ccccn3)n2)cc1 | 0.0076
121 | N#Cc1ccc(Nc2nccc(OCc3ccc(Cl)cc3)n2)cc1 | 0.84
122 | Cc1ccccc1COc1ccnc(Nc2ccc(C#N)cc2)n1 | 0.16
123 | COc1ccc(COc2ccnc(Nc3ccc(C#N)cc3)n2)cc1 | 1
124 | CC(C)Nc1cccnc1N1CCN(C(=O)c2cc3cc(NS(C)(=O)=O)ccc3[nH]2)CC1 [DELAVIRDINE] | 0.037
125 | O=C1Nc2ccc(Cl)cc2[C@@](C#CC2CC2)(C(F)(F)F)O1 [EFAVIRENZ] | 0.0073
126 | Cc1cc(C#N)cc(C)c1Oc1nc(Nc2ccc(C#N)cc2)nc(N)c1Br [ETRAVIRINE] | 0.0042
127 | Cc1ccnc2c1NC(=O)c1cccnc1N2C1CC1 [NEVIRAPINE] | 0.21
128 | Cc1cn([C@H]2C[C@H](N=[N+]=[N-])[C@@H](CO)O2)c(=O)[nH]c1=O [ZIDOVUDINE] | 0.011
